In assay [1] the test system is Staphylococcus aureus. As to the kind of experiment: Antibacterial activity against Staphylococcus aureus at 100 ug/ml by disk diffusion method. It counts as functional. As to conditions: read-out: IZ. The method in brief: (§1)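 Agar disc diffusion on nutrient agar plates. Inoculum of […] (0.5 McFarland) spread evenly over the agar surface. Whatman filter paper discs, 6.25 mm diameter, dry-heat sterilized at 140 °C for 1 h, soaked in test solution and placed on the agar. Plates inverted and incubated 24 h at 37 °C. Solvent and growth controls and a ciprofloxacin reference run alongside. Inhibition zones measured.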
(In general: Agar diffusion results depend on both activity and mobility in agar.)

The subject of assay [2] is Bacillus subtilis. In words: Antibacterial activity against Bacillus subtilis at 100 ug/ml by disk diffusion method. It counts as functional. The conditions noted are these: read-out: IZ. The procedure, abridged: as §1
Assay [3] relates to Bacillus pumilus. As to the kind of experiment: Antibacterial activity against Bacillus pumilus at 100 ug/ml by disk diffusion method. It is filed as functional. As to conditions: read-out: IZ. The procedure, abridged: as §1
Assay [4] has as its system Escherichia coli. As to the kind of experiment: Antibacterial activity against Escherichia coli at 100 ug/ml by disk diffusion method. The conditions noted are these: for zone of inhibition at 100 µg/mL: read-out: IZ. It is filed as functional. The method in brief: as §1
Assay [5] concerns Pseudomonas aeruginosa. In words: Antibacterial activity against Pseudomonas aeruginosa at 100 ug/ml by disk diffusion method. It counts as functional. The conditions noted are these: for zone of inhibition at 100 µg/mL: read-out: IZ. The method in brief: as §1
Assay [6] deals with Klebsiella pneumoniae. In words: Antibacterial activity against Klebsiella pneumoniae at 100 ug/ml by disk diffusion method. It counts as functional. The conditions noted are these: for zone of inhibition at 100 µg/mL: read-out: IZ. The procedure, abridged:
as §1

The test system of assay [7] is Bacillus subtilis. In words: Antibacterial activity against Bacillus subtilis by broth dilution technique. In general terms: Broth dilution looks for growth in wells or tubes with falling amounts of substance.
The test system of assay [8] is Bacillus pumilus. In words: Antibacterial activity against Bacillus pumilus by broth dilution technique.
The test system of assay [9] is Klebsiella pneumoniae. In words: Antibacterial activity against Klebsiella pneumoniae by broth dilution technique.

In brackets after ≈: the same amount, converted by molar mass. Activity calls are given as the source filed them. The calls are words filed in the database; no cut-off is given here.

The values below come from ChEMBL document CHEMBL1137747, “Fullerene derivatized s-triazine analogues as antimicrobial agents” (2009).

Usually MIC stands for the least concentration at which growth counts as inhibited. Read a high MIC as weaker potency.

Regarding `O=C(O)c1cn(C2CC2)c2cc(N3CCNCC3)c(F)cc2c1=O` [CIPROFLOXACIN], the zone of inhibition at 100 µg/mL in assay [1] came out at 22 mm; in [2], 38 mm; in assay [3], 36 mm; in assay [4], 27 mm; in assay [5], 32 mm; in assay [6], 19 mm. Also, the MIC in assay [7] is 0.06 µg/mL (≈ 0.181 µM); in [8], 0.25 µg/mL (≈ 0.754 µM); in assay [9], 12.5 µg/mL (≈ 37.7 µM).
On to `Nc1nc(N)nc(N/N=C/c2ccc(C=O)cc2)n1`, for which the zone of inhibition at 100 µg/mL in [1] was 9 mm; in assay [2] it was 16 mm; in assay [3], 15 mm; in [4] it was 15 mm; in assay [5], 11 mm. Moreover, the “inhibition zone (IZ)” value in assay [6] is “inactive”.
Consider `CNc1nc(NC)nc(N/N=C/c2ccc(C=O)cc2)n1`, for which the zone of inhibition at 100 µg/mL in assay [1] was 11 mm; in assay [2], 12 mm; in assay [3], 10 mm; in [4], 14 mm; in assay [5] it was 11 mm; in assay [6] it was 14 mm.
As to `CN(C)c1nc(N/N=C/c2ccc(C=O)cc2)nc(N(C)C)n1`, the zone of inhibition at 100 µg/mL in assay [1] came to 9 mm; in assay [2] it was 10 mm; in assay [3] it was 10 mm. For the same compound, the “inhibition zone (IZ)” value in [4], in [5] and in assay [6] was “inactive” each time.
Take `CNc1nc(N)nc(N/N=C/c2ccc(C=O)cc2)n1`: the zone of inhibition at 100 µg/mL in [1] came to 9 mm; in [2], 18 mm; in [3] it was 13 mm; in [4], 15 mm; in [5] it was 13 mm; in [6], 15 mm.
As to `CNc1nc(N/N=C/c2ccc(C=O)cc2)nc(N(C)C)n1`, the zone of inhibition at 100 µg/mL was determined as 10 mm in assay [1]; 10 mm in assay [2]; 11 mm in assay [3]; 12 mm in [4]; 10 mm in assay [5]; 12 mm in [6].
